Test results published in ChEMBL document CHEMBL3046095, “Synthesis and antiviral activities of amide derivatives containing the alpha-aminophosphonate moiety” (J Agric Food Chem, 2008).
In brackets after ≈: the same amount, converted by molar mass.

Assays:
[1] = tested on: Tobacco mosaic virus; assay: Antiviral activity against Tobacco mosaic virus (TMV) inoculated on 500 ug/mL compound smeared Nicotiana tabacum leaves assessed as protective effect against viral infection measured 3 to 4 days post viral infection; type: functional
How it was run: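 Half-leaf assay on same-age growing Nicotiana tabacum leaves: compound solution smeared on left half, solvent on right half as control. After 12 h, leaves scattered with silicon carbide were brush-inoculated with TMV at 6 × 10^-3 mg/mL. Local lesions were counted 3–4 d post-inoculation, three repetitions. Inhibition % = (control mean lesions − treated mean lesions)/control mean lesions × 100.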

[2] = tested on: Tobacco mosaic virus; assay: Antiviral activity against Tobacco mosaic virus (TMV) inoculated on whole Nicotiana tabacum leaves followed by smearing with 500 ug/mL compound solution on left side of leaves assessed as viral infection curative effect measured 3 to 4 days post viral infection; type: functional
How it was run: (§1)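 Whole same-age growing N. tabacum leaves were dip-inoculated with TMV at 6 × 10^-3 mg/mL, then washed with water and dried. Compound solution was smeared on left half, solvent on right half as control. Local lesions were counted 3–4 d after inoculation, three repetitions per compound. Inhibition % = (control mean lesions − treated mean lesions)/control mean lesions × 100.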

[3] = tested on: Tobacco mosaic virus; assay: Antiviral activity against Tobacco mosaic virus (TMV) pre-treated with 500 ug/mL compound for 30 min followed by inoculation on left side of Nicotiana tabacum leaves assessed as virus inactivation effect measured 3 to 4 days post viral infection; type: functional
How it was run: (§2)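 Inactivation assay on N. tabacum leaves, with a solvent–virus mixture inoculated as control. Local lesion numbers were recorded 3–4 d after inoculation, three repetitions per compound. Inhibition % was derived from mean lesion counts relative to control.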

[4] = tested on: Tobacco mosaic virus; assay: Antiviral activity against Tobacco mosaic virus (TMV) pre-treated with 62.5 ug/mL compound for 30 min followed by inoculation on left side of Nicotiana tabacum leaves assessed as virus inactivation effect measured 3 to 4 days post viral infection; type: functional; how it was run: as §2
[5] = tested on: Tobacco mosaic virus; assay: Antiviral activity against Tobacco mosaic virus (TMV) pre-treated with 125 ug/mL compound for 30 min followed by inoculation on left side of Nicotiana tabacum leaves assessed as virus inactivation effect measured 3 to 4 days post viral infection; type: functional; how it was run: as §2
[6] = tested on: Tobacco mosaic virus; assay: Antiviral activity against Tobacco mosaic virus (TMV) inoculated on whole Nicotiana tabacum leaves followed by smearing with 250 ug/mL compound solution on left side of leaves assessed as viral infection curative effect measured 3 to 4 days post viral infection; type: functional; how it was run: as §1
[7] = tested on: Tobacco mosaic virus; assay: Antiviral activity against Tobacco mosaic virus (TMV) inoculated on whole Nicotiana tabacum leaves followed by smearing with 125 ug/mL compound solution on left side of leaves assessed as viral infection curative effect measured 3 to 4 days post viral infection; type: functional; how it was run: as §1
[8] = tested on: Tobacco mosaic virus; assay: Antiviral activity against Tobacco mosaic virus (TMV) pre-treated with compound for 30 min followed by inoculation on left side of Nicotiana tabacum leaves assessed as virus inactivation effect measured 3 to 4 days post viral infection; type: functional, organism-based; how it was run: as §2
[9] = tested on: Tobacco mosaic virus; assay: Antiviral activity against Tobacco mosaic virus (TMV) inoculated on whole Nicotiana tabacum leaves followed by smearing with compound solution on left side of leaves assessed as viral infection curative effect measured 3 to 4 days post viral infection; type: functional, organism-based; how it was run: as §1
[10] = tested on: Tobacco mosaic virus; assay: Antiviral activity against Tobacco mosaic virus (TMV) pre-treated with 250 ug/mL compound for 30 min followed by inoculation on left side of Nicotiana tabacum leaves assessed as virus inactivation effect measured 3 to 4 days post viral infection; type: functional; how it was run: as §2

Molecule `CCOP(=O)(OCC)C(NC(=O)c1cccc(F)c1)c1ccccc1F` (configuration not stated) has an Activity [1] of 41%, an Activity [2] of 6.2% and an Activity [3] of 70.7%.

With `CCOP(=O)(OCC)C(NC(=O)c1ccccc1C(F)(F)F)c1ccccc1F` (configuration not stated) the Activity [1] was 39.2%, the Activity [2] was 2.1% and the Activity [3] was 62.2%.

Molecule `CCOP(=O)(OCC)C(NC(=O)c1ccccc1Cl)c1ccccc1F` (configuration not stated) has an Activity [1] of 40.9%, an Activity [2] of 19.7% and an Activity [3] of 39%.

`CCOP(=O)(OCC)C(NC(=O)/C=C/c1ccccc1)c1ccccc1F` (configuration not stated) was tested, and the Activity [1] was 39%, the Activity [2] was 22.4% and the Activity [3] was 51.5%.

Work on `CCOP(=O)(OCC)C(NC(=O)c1cc(OC)c(OC)c(OC)c1)c1ccccc1F` (configuration not stated) yielded an Activity [1] of 41.2%, an Activity [2] of 17.1% and an Activity [3] of 33.7%.

`CCOP(=O)(OCC)C(NC(=O)c1ccccc1F)c1ccccc1F` (configuration not stated) showed an Activity [1] of 50%, an Activity [2] of 20.8% and an Activity [3] of 80%.

`CCOP(=O)(OCC)C(NC(=O)/C=C/c1ccccc1)c1ccccc1` (configuration not stated) [(E)-DIETHYL CINNAMAMIDO(PHENYL)METHYLPHOSPHONATE] showed an Activity [4] of 49.1%, an Activity [5] of 61.2% and an Activity [6] of 39.9%. For the same molecule, the Activity [7] was 32.3%, the Activity [1] was 58.7% and the EC50 [8] was 65.2 µg/mL (≈ 175 µM). The EC50 [9] was 439 µg/mL (≈ 1180 µM), the Activity [2] was 50% and the Activity [3] was 88.2%. For the same molecule, the Activity [10] was 79.9%.

For `CCOP(=O)(OCC)C(NC(=O)c1ccccc1)c1ccccc1F` (configuration not stated) [DIETHYL BENZAMIDO(2-FLUOROPHENYL)METHYLPHOSPHONATE], the Activity [1] was 43.1%, the Activity [2] was 32.2% and the Activity [3] was 70%.

In the case of `CCOP(=O)(OCC)C(NC(=O)c1ccccc1)c1ccccc1` (configuration not stated) [DIETHYL BENZAMIDO(PHENYL)METHYLPHOSPHONATE], the Activity [1] is reported as 39.1%, the Activity [2] is reported as 8.7% and the Activity [3] is reported as 42.4%.

`CCOP(=O)(OCC)C(NC(=O)c1ccccc1C(F)(F)F)c1ccccc1` (configuration not stated) [DIETHYL PHENYL(2-(TRIFLUOROMETHYL)BENZAMIDO)METHYLPHOSPHONATE] showed an Activity [1] of 41.1%, an Activity [2] of 2.4% and an Activity [3] of 45.3%.

In the case of `CCOP(=O)(OCC)C(NC(=O)c1cc(OC)c(OC)c(OC)c1)c1ccccc1` (configuration not stated) [DIETHYL PHENYL(3,4,5-TRIMETHOXYBENZAMIDO)METHYLPHOSPHONATE], the Activity [1] is reported as 42%, the Activity [2] is reported as 35.6% and the Activity [3] is reported as 45.6%.

With `CCOP(=O)(OCC)C(NC(=O)c1ccccc1Cl)c1ccccc1` (configuration not stated) [DIETHYL(2-CHLOROBENZAMIDO)(PHENYL)METHYLPHOSPHONATE] the Activity [4] was 59%, the Activity [5] was 60.9% and the Activity [1] was 58%. The EC50 [8] was 60 µg/mL (≈ 157 µM), the Activity [2] was 19% and the Activity [3] was 90.6%. It also gave an Activity [10] of 82.2%.

For `CCOP(=O)(OCC)C(NC(=O)c1ccccc1F)c1ccccc1` (configuration not stated) [DIETHYL(2-FLUOROBENZAMIDO)(PHENYL)METHYLPHOSPHONATE], the Activity [4] was 36.7%, the Activity [5] was 47.2% and the Activity [6] was 49%. The Activity [7] was 34%, the Activity [1] was 42% and the EC50 [8] was 119 µg/mL (≈ 326 µM). It also gave an EC50 [9] of 256 µg/mL (≈ 700 µM), an Activity [2] of 53.6% and an Activity [3] of 78%. It also gave an Activity [10] of 70.9%.

For `CCOP(=O)(OCC)C(NC(=O)c1cccc(F)c1)c1ccccc1` (configuration not stated) [DIETHYL(3-FLUOROBENZAMIDO)(PHENYL)METHYLPHOSPHONATE], the Activity [1] was 56%, the Activity [2] was 24.6% and the Activity [3] was 82.1%.

With `CCOP(=O)(OCC)C(NC(=O)c1ccc(F)cc1)c1ccccc1` (configuration not stated) [DIETHYL(4-FLUOROBENZAMIDO)(PHENYL)METHYLPHOSPHONATE] the Activity [4] was 70%, the Activity [5] was 76.1% and the Activity [1] was 65.7%. It also gave an EC50 [8] of 54.8 µg/mL (≈ 150 µM), an Activity [2] of 19.2% and an Activity [3] of 99.1%. The Activity [10] was 100%.

`CCCOP(=O)(OCCC)C(NC(=O)c1ccccc1)c1ccccc1` (configuration not stated) [DIPROPYL BENZAMIDO(PHENYL)METHYLPHOSPHONATE] was tested, and the Activity [4] was 10%, the Activity [5] was 23% and the Activity [6] was 23.9%. For the same molecule, the Activity [7] was 14%, the Activity [1] was 49.9% and the EC50 [8] was 279 µg/mL (≈ 743 µM). The EC50 [9] was 560 µg/mL (≈ 1490 µM), the Activity [2] was 42% and the Activity [3] was 78.9%. For the same molecule, the Activity [10] was 51%.

`CCCOP(=O)(OCCC)C(NC(=O)c1ccccc1C(F)(F)F)c1ccccc1` (configuration not stated) [DIPROPYL PHENYL(2-(TRIFLUOROMETHYL)BENZAMIDO)METHYLPHOSPHONATE] showed an Activity [4] of 31.2%, an Activity [5] of 39.2% and an Activity [6] of 38%. For the same molecule, the Activity [7] was 31.6%, the Activity [1] was 44% and the EC50 [8] was 199 µg/mL (≈ 449 µM). The EC50 [9] was 422 µg/mL (≈ 952 µM), the Activity [2] was 53.7% and the Activity [3] was 80%. For the same molecule, the Activity [10] was 60%.

Molecule `CCCOP(=O)(OCCC)C(NC(=O)c1cc(OC)c(OC)c(OC)c1)c1ccccc1` (configuration not stated) [DIPROPYL PHENYL(3,4,5-TRIMETHOXYBENZAMIDO)METHYLPHOSPHONATE] has an Activity [4] of 28.8%, an Activity [5] of 30.3% and an Activity [6] of 50.6%. It also gave an Activity [7] of 40.9%, an Activity [1] of 58.8% and an EC50 [8] of 210 µg/mL (≈ 451 µM). The EC50 [9] was 250 µg/mL (≈ 537 µM), the Activity [2] was 55% and the Activity [3] was 83.4%. For the same molecule, the Activity [10] was 61%.

`CCCOP(=O)(OCCC)C(NC(=O)c1cccc(F)c1)c1ccccc1` (configuration not stated) [DIPROPYL(3-FLUOROBENZAMIDO)(PHENYL)METHYLPHOSPHONATE] showed an Activity [4] of 40.1%, an Activity [5] of 46% and an Activity [6] of 21%. It also gave an Activity [7] of 12.9%, an Activity [1] of 50.9% and an EC50 [8] of 150 µg/mL (≈ 381 µM). For the same molecule, the EC50 [9] was 546 µg/mL (≈ 1390 µM), the Activity [2] was 43% and the Activity [3] was 86.6%. The Activity [10] was 65%.

With `CNCC(=O)N[C@@H](CO)C(=O)N[C@H]1[C@H](O)[C@@H](O)[C@H](n2ccc(N)nc2=O)O[C@@H]1C(N)=O` [NINGNANMYCIN] the Activity [4] was 69%, the Activity [5] was 78.4% and the Activity [6] was 51%. The Activity [7] was 40.9%, the Activity [1] was 60.2% and the EC50 [8] was 55.6 µg/mL (≈ 125 µM). It also gave an EC50 [9] of 246 µg/mL (≈ 555 µM), an Activity [2] of 55.4% and an Activity [3] of 100%. It also gave an Activity [10] of 100%.
